Results on one compound are retold here after ChEMBL document CHEMBL4152367, “Discovery of a Potent Thiazolidine Free Fatty Acid Receptor 2 Agonist with Favorable Pharmacokinetic Properties” (J Med Chem, 2018).

Data set [1] is described as follows: Clearance in Balb/c mouse primary hepatocytes per million cells after 2 hrs by LC-MS/MS analysis. Type of data set: ADME, cell-based, Hepatocyte. To be noted: read-out: CLH.
Data set [2] is described as follows: Tmax in Balb/c mouse at 10 mg/kg, po by HPLC-MS/MS analysis. Type of data set: ADME, organism-based. The settings on record: in vivo. The gist of the method:
(§1)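 Balb/c mice dosed at 5 mg/kg iv or 10 mg/kg po. Plasma concentrations over time used to derive t1/2, AUC0–∞, Vd and total clearance (iv), and tmax, Cmax, AUC0–∞ and oral bioavailability (po).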

In data set [3] the target is Free fatty acid receptor 1 (Homo sapiens) (UniProt O14842). Kind of data set: Antagonist activity at human FFA1 receptor expressed in HEK293 cells assessed as inhibition of linoleic acid-induced calcium flux at 10 uM by fluorimetry. Type of data set: functional, cell-based.
Data set [4] in a line: AUC (0 to infinity) in Balb/c mouse at 5 mg/kg, iv by HPLC-MS/MS analysis. It counts as ADME, organism-based. More on the design: dose 5 mg/kg, time infinity, route intravenous. To be noted: in vivo. In outline: as §1
Data set [5] deals with T1, Peroxisome proliferator-activated receptor delta (Homo sapiens) (UniProt Q03181).
T1 sequence (whole entry): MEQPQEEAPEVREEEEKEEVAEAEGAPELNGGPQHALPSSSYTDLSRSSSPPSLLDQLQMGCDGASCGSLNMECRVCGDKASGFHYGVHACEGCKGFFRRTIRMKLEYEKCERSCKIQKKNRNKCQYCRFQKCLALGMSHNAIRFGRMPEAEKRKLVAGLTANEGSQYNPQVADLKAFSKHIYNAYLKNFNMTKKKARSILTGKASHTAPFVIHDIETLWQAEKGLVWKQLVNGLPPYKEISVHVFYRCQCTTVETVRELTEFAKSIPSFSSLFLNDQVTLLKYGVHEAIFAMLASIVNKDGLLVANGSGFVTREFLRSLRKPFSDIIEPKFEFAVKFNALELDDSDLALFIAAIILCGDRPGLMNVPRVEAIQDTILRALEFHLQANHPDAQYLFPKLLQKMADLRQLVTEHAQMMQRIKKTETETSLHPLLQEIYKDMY
Kind of data set: Antagonist activity at human PPARdelta expressed in Escherichia coli assessed as inhibition of GW0742-induced calcium flux at 10 uM by fluorimetry.

Data set [6] concerns the target T2, Free fatty acid receptor 4 (Homo sapiens) (UniProt Q5NUL3).
T2 sequence (whole entry): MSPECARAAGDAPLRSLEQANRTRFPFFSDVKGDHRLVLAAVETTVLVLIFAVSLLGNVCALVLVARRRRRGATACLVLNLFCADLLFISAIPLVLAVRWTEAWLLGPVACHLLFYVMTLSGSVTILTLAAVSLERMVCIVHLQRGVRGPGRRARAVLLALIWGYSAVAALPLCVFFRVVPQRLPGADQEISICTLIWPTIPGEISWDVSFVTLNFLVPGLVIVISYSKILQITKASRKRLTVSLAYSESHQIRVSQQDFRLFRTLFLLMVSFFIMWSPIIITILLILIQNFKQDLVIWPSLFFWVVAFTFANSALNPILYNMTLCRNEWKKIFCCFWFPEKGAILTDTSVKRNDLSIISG
Nature of the data set: Agonist activity at human FFA4 receptor expressed in HEK293 cells assessed as induction of calcium flux at 10 uM by fluorimetry. Type of data set: functional, cell-based.

The target in data set [7] is T3, Peroxisome proliferator-activated receptor alpha (Homo sapiens) (UniProt Q07869).
T3 sequence (whole entry): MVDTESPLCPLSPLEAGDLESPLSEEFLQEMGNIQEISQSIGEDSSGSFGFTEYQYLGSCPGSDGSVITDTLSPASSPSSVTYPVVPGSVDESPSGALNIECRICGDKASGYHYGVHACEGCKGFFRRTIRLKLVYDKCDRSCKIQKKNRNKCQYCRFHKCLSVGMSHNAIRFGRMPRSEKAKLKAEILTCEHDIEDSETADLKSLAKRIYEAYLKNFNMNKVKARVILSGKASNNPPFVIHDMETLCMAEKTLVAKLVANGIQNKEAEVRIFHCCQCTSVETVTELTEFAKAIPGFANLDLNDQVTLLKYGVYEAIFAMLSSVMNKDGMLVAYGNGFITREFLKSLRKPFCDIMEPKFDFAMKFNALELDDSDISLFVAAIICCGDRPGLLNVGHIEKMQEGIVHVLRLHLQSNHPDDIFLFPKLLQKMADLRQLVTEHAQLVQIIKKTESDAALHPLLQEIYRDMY
Nature of the data set: Antagonist activity at human PPARalpha expressed in Escherichia coli assessed as inhibition of […]-induced calcium flux at 10 uM by alpha screen assay.

In data set [8] the target is T2, Free fatty acid receptor 4 (Homo sapiens). Nature of the data set: Antagonist activity at human FFA4 receptor expressed in HEK293 cells assessed as inhibition of GW9508-induced of calcium flux at 10 uM by fluorimetry. It counts as functional, cell-based.
The target of data set [9] is T4, Oxysterols receptor LXR-beta (Homo sapiens) (UniProt P55055).
T4 sequence (whole entry): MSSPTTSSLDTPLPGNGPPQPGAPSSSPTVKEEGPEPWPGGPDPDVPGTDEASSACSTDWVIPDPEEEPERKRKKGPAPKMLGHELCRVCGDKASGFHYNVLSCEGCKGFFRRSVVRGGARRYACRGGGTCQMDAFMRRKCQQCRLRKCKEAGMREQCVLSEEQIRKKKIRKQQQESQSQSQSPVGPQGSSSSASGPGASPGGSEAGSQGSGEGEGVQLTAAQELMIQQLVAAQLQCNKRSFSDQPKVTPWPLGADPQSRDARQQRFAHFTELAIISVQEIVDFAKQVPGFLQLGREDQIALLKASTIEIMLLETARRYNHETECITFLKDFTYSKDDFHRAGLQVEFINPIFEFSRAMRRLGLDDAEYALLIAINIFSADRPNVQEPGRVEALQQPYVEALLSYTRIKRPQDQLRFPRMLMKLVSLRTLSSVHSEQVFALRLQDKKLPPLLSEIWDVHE
Nature of the data set: Antagonist activity at human LXRbeta expressed in Escherichia coli assessed as inhibition of T0901317-induced calcium flux at 10 uM by fluorimetry.

Data set [10] is described as follows: Half life in Balb/c mouse at 5 mg/kg, ip by HPLC-MS/MS analysis. Type of data set: ADME, organism-based. To be noted: in vivo.
Data set [11] addresses T5, Free fatty acid receptor 3 (Homo sapiens) (UniProt O14843).
T5 sequence (whole entry): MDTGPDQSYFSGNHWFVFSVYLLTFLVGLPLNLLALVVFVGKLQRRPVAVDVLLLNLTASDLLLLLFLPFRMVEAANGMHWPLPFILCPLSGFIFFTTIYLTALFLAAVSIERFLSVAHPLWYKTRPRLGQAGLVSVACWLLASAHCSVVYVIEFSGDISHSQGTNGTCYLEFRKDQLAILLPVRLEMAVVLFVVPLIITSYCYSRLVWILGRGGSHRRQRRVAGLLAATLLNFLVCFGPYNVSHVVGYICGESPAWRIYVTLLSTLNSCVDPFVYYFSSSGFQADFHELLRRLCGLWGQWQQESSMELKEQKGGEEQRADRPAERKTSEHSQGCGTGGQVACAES
Kind of data set: Agonist activity at FFA3R (unknown origin) up to 100 uM. It counts as functional.

The nature of data set [12]: Aqueous solubility of the compound in PBS buffer at pH 7.4 after 24 hrs by HPLC analysis. Type of data set: physicochemical.

Values after ≈ are worked out from the molar mass of the structure shown. Active and inactive are the calls of the source. The rule behind the calls is not given here.

Chain of Free fatty acid receptor 1 (Homo sapiens) (O14842 whole entry): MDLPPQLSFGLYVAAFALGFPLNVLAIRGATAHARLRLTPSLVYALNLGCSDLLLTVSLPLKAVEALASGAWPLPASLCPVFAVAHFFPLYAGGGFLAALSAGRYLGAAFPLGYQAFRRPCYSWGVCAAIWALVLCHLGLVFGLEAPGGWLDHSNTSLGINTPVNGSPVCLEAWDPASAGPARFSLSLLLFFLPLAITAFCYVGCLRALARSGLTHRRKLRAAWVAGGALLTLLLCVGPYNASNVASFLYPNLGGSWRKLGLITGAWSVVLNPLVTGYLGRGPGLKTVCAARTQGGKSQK

Turning to `Cc1noc(C)c1-c1ccc(C(=O)N2[C@@H](c3ccccc3Cl)SC[C@H]2C(=O)O)cc1`, the hepatocyte CLint in [1] is less than 8 µL/min/1e6 cells. The Tmax in [2] is 15 min. For the same compound, the inhibition entry in [3], in data set [5], in data set [7], in data set [8] and in data set [9] was “inactive” throughout. For the same compound, the AUC(0-inf) in [4] was 4100 ng·h/mL. Moreover, the outcome in data set [6] and in data set [11] was inactive. Also, in data set [10], the half-life is 82 min. Moreover, in [12], the solubility at 24 h was 182 µM (≈ 80.6 µg/mL).
